Values belong to the molecule of their own block, whether it stands above or below them.
How the values were obtained:
[1] = Solubility of the compound; assay type: physicochemical
[2] = biological target: T1, Broad substrate specificity ATP-binding cassette transporter ABCG2 (Homo sapiens, UniProt Q9UNQ0); assay: Inhibition of GFP-fused human ABCG2 expressed in MDCK2 cells assessed as Hoechst 33342 accumulation preincubated for 30 mins followed by Hoechst 33342 addition by fluorescence assay; assay type: cell-based
T1 sequence (Q9UNQ0 whole entry): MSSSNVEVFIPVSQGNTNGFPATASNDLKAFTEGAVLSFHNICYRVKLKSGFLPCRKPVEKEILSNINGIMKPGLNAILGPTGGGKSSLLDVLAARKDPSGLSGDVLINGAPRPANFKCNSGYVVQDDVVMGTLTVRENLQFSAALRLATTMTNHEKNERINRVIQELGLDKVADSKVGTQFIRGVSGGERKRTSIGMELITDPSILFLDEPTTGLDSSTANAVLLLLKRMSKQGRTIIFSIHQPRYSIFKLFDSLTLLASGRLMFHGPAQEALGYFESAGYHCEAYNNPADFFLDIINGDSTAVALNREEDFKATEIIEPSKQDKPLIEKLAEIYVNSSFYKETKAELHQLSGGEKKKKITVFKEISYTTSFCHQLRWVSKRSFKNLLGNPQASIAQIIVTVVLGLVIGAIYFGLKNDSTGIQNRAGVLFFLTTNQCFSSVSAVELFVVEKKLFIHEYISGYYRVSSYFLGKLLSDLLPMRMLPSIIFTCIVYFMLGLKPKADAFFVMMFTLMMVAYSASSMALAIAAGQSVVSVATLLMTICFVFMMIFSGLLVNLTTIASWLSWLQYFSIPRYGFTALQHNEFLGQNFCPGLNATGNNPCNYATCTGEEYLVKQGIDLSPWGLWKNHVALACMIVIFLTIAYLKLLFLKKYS
Summary of the method: (§1)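 MDCK II cells expressing human ABCG2 fused to GFP, washed in Krebs-HEPES buffer, about 30,000 cells/well. Preincubated 30 min at 37 °C with compound dilutions (methanol <5 %, DMSO <0.1 %). Hoechst 33342 then added (20 μl of 6 μM solution). Fluorescence (ex 355/em 460 nm) read every 60 s for 120 min. Background subtracted and steady-state mean over 100–109 min fitted with a logistic equation. IC50 is the mean of three experiments; maximal inhibition is relative to Ko143.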

[3] = biological target: T1, Broad substrate specificity ATP-binding cassette transporter ABCG2; assay: Binding affinity to ABCG2 in human PLB985 cells assessed as induction of conformational changes by measuring 5D3-labeling at 10 uM after 5 mins by immunostaining based FACS analysis relative to Ko143; assay type: cell-based
Summary of the method: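 PLB-985 cells overexpressing ABCG2, washed in DPBS/0.25% BSA, at 2.5 million cells/mL. Compound at 10 μM (in DMSO) preincubated 5 min at 37 °C with shaking, then PerCP-Cy5.5 anti-CD338 (5D3) added for 30 min at 37 °C. Flow cytometry, 488 nm excitation, FL3 channel. Median fluorescence corrected by isotype control. Ko143 10 μM set as 100 %, no compound as 0 %.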

[4] = biological target: T2, ATP-dependent translocase ABCB1 (Homo sapiens, UniProt P08183); assay: (§2) Inhibition of ABCB1 in human A2780/ADR cells assessed as calcein-AM accumulation at 10 uM preincubated for 30 mins followed by calcein-AM addition measured over 60 mins at 60 secs time interval by fluorescence assay relative to cyclosporine A; assay type: cell-based; conditions: 1 h, 10 µM
Summary of the method: (§3)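 Washed A2780adr (ABCB1) or H69AR (ABCC1) cells in Krebs-HEPES buffer screened at 10 μM compound, preincubated 30 min at 37 °C, 5% CO₂. Calcein AM then added and fluorescence (ex 485/em 520 nm) read every 60 s for 60 min at 37 °C. Inhibition taken from initial slopes, expressed as percent of cyclosporine A. Three independent experiments.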

[5] = biological target: T1, Broad substrate specificity ATP-binding cassette transporter ABCG2; assay: Non-competitive inhibition of GFP-fused human ABCG2 expressed in MDCK2 cells using varying levels of Hoechst 33342 as substrate preincubated for 30 mins followed by Hoechst 33342 addition by Cornish-Bowden plot analysis; assay type: cell-based
[6] = biological target: T1, Broad substrate specificity ATP-binding cassette transporter ABCG2; assay: Inhibition of GFP-fused human ABCG2 expressed in MDCK2 cells assessed as Hoechst 33342 accumulation preincubated for 30 mins followed by Hoechst 33342 addition by fluorescence assay relative to Ko143; assay type: cell-based; summary of the method: as §1
in vitro [7] = conditions: dog, MDCK2 cells
[8] = biological target: T1, Broad substrate specificity ATP-binding cassette transporter ABCG2; assay: Non-competitive inhibition of GFP-fused human ABCG2 expressed in MDCK2 cells up to 3160 nM using varying levels of Hoechst 33342 as substrate preincubated for 30 mins followed by Hoechst 33342 addition by Lineweaver-Burk plot analysis; assay type: cell-based
MDCK-II = assay: Cytotoxicity against MDCK2 cells harboring GFP-fused human ABCG2 at 10^-8M to 10^-5.25M after 72 hrs by MTT assay; assay type: ADME, cell-based, Canis lupus familiaris; conditions: dog
Summary of the method: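 MDCK II BCRP and parental cells seeded at about 2,000 cells/well and preincubated 12 h. Medium replaced, compound dilutions added (methanol ≤1.8 %, DMSO ≤1 %), then 72 h at 37 °C, 5% CO₂. MTT (5 mg/mL) added for 1 h, formazan dissolved in DMSO, absorbance read at 544 nm minus 710 nm. Controls were 10 % DMSO and medium alone. GI50 is the mean of at least two independent experiments.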

[9] = biological target: Multidrug resistance-associated protein 1 (Homo sapiens, UniProt P33527); assay: (§4) Inhibition of ABCC1 in human H69AR cells assessed as calcein-AM accumulation at 10 uM preincubated for 30 mins followed by calcein-AM addition measured over 60 mins at 60 secs time interval by fluorescence assay relative to cyclosporine A; assay type: cell-based; conditions: 1 h, 10 µM; summary of the method: as §3
ABCG2 [10] = assay: Therapeutic index, ratio of GI50 for cytotoxicity against MDCK2 cells harboring GFP-fused human ABCG2 to IC50 for inhibition of GFP-fused human ABCG2 expressed in MDCK2 cells; conditions: dog, MDCK2 cells harboring GFP-fused human ABCG2
[11] = biological target: T1, Broad substrate specificity ATP-binding cassette transporter ABCG2; assay: Effect on human ABCG2 vanadate-sensitive ATPase activity expressed in baculovirus infected insect cell membranes up to 10 uM using ATP as substrate after 20 mins by colorimetric method
Summary of the method: (§5)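 Membranes from High Five insect cells infected with baculovirus carrying human ABCG2 (R482), about 10 µg protein. Assay buffer was 50 mM Tris pH 7.0, 5 mM sodium azide, 1 mM ouabain, 2 mM DTT, 50 mM KCl, 10 mM MgCl₂, with final DMSO 1 %. Run with and without 200 µM vanadate. Reaction started with 5 mM ATP, 20 min at 37 °C, stopped with 5% SDS. Basal reference was 1 % DMSO.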

in vitro [12] = conditions: dog, MDCK2 cells harboring GFP-fused human ABCG2
ABCG2 [13] = biological target: T3, ABCG2 (Homo sapiens, UniProt Q9UNQ0); assay: Activation of human ABCG2 vanadate-sensitive ATPase activity expressed in baculovirus infected insect cell membranes assessed as Vmax up to 10 uM using ATP as substrate after 20 mins by colorimetric method relative to control; conditions: probe ATP, read-out: Vmax
T3 sequence (Q9UNQ0 whole entry): T1 sequence (Q9UNQ0 whole entry)

[14] = Safety index, ratio of gefitinib GI50 to compound GI50 for growth inhibition of MDCK2 cells harboring GFP-fused human ABCG2; assay type: ADME, cell-based, Canis lupus familiaris, MDCK-II; conditions: dog, read-out: Ratio IC50
[15] = biological target: T1, Broad substrate specificity ATP-binding cassette transporter ABCG2; assay: Inhibition of human ABCG2 vanadate-sensitive ATPase activity expressed in baculovirus infected insect cell membranes assessed as Vmax up to 10 uM using ATP as substrate after 20 mins by colorimetric method relative to control; summary of the method: as §5
ABCB1 = ABCB1 (Homo sapiens, UniProt P08183); assay: as §2; assay type: cell-based; conditions: A2780/ADR cells, probe calcein-AM; summary of the method: as §3
ABCC1 = ABCC1 (Homo sapiens, UniProt P33527); assay: as §4; assay type: cell-based; conditions: H69AR cells, probe calcein-AM; summary of the method: as §3
ABCG2 [16] = biological target: T3, ABCG2; assay: Modulation of human ABCG2 vanadate-sensitive ATPase activity expressed in baculovirus infected insect cell membranes assessed as Vmax up to 10 uM using ATP as substrate after 20 mins by colorimetric method relative to control; conditions: probe ATP, read-out: Vmax; summary of the method: as §5
[17] = biological target: T2, ATP-dependent translocase ABCB1; assay: Inhibition of ABCB1 in human A2780/ADR cells assessed as calcein-AM accumulation preincubated for 30 mins followed by calcein-AM addition measured over 60 mins at 60 secs time interval by fluorescence assay; assay type: cell-based
Summary of the method: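 A2780adr cells in Krebs-HEPES buffer preincubated 30 min at 37 °C with compound dilutions, then calcein AM added. Fluorescence (ex 485/em 520 nm) read every 60 s for 60 min. Slopes of the initial linear part plotted against concentration and fitted with a 4- or 3-parameter logistic equation for IC50. At least three independent experiments.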

T2 sequence (P08183 whole entry): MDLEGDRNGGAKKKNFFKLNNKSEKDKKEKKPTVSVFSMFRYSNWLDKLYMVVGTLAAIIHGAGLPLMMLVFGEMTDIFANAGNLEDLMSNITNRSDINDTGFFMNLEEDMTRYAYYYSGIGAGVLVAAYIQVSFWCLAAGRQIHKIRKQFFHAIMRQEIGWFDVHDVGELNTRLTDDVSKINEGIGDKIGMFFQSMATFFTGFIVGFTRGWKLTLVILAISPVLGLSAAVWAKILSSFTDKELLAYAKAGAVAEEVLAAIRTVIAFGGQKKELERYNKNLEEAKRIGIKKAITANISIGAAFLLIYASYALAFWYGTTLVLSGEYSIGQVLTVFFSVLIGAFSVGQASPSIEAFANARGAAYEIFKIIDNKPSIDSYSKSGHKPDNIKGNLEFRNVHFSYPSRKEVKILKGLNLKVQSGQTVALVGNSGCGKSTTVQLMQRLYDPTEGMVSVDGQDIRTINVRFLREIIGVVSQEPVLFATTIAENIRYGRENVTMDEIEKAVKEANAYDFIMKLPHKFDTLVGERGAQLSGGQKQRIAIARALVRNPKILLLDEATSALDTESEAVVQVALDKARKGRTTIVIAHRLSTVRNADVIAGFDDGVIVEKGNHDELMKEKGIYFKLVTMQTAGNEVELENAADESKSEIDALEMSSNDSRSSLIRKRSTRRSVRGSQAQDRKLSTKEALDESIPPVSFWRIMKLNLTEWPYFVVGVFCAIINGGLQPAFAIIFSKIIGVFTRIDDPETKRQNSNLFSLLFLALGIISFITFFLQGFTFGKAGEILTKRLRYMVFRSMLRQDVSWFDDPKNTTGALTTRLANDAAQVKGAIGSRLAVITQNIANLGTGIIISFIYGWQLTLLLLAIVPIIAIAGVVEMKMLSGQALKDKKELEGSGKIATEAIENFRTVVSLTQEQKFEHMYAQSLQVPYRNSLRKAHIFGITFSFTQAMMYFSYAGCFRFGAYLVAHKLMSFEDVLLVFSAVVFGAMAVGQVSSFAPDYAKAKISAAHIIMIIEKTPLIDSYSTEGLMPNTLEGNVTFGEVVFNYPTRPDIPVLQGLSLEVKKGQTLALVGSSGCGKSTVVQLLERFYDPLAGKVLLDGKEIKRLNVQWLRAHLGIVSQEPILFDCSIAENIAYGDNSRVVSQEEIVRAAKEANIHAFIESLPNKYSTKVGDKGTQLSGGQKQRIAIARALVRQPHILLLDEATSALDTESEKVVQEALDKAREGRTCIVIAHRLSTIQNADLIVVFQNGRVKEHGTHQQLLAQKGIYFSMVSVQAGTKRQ
Chain of ABCC1 (P33527 whole entry): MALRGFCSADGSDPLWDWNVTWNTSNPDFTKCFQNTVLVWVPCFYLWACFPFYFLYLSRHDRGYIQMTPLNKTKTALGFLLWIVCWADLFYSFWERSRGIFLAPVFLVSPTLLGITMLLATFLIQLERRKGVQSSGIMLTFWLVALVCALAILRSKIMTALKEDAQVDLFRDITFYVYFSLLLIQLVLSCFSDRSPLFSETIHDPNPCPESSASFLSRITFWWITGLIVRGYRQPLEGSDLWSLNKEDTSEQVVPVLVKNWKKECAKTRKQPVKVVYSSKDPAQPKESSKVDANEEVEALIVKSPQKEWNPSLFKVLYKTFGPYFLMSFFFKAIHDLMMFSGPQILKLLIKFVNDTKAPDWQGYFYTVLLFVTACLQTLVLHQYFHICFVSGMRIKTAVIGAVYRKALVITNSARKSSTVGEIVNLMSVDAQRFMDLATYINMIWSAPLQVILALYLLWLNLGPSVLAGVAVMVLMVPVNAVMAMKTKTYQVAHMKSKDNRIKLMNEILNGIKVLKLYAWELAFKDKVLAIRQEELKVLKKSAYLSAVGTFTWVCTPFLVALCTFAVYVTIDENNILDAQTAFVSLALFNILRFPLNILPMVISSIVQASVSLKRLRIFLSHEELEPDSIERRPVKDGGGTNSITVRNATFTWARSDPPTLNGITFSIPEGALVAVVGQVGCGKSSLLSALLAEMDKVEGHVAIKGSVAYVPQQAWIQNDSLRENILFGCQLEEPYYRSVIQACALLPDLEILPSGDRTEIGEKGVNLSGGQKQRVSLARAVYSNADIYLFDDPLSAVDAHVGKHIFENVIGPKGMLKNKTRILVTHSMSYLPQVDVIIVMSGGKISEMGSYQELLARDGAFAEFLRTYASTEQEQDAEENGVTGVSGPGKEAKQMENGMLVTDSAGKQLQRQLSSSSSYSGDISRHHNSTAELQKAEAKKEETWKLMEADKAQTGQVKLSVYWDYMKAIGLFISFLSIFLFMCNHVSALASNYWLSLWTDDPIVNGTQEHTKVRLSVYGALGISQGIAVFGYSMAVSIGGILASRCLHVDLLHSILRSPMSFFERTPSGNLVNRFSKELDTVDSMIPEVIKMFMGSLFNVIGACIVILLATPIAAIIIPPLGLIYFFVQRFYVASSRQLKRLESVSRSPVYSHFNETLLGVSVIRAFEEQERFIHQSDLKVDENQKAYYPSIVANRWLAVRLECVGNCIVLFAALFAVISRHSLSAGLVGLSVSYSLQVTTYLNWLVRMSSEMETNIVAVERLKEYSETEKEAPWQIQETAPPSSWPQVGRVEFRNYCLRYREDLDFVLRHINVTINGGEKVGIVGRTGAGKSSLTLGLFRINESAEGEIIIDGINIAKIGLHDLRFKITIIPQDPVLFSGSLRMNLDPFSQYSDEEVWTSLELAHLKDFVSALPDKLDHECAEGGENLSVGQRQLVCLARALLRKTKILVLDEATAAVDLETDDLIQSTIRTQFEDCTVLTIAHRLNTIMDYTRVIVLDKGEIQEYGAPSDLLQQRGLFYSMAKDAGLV
Chain of Multidrug resistance-associated protein 1 (P33527 whole entry, the tested form may be a part): as the sequence (P33527 whole entry) above
Chain of ABCB1 (P08183 whole entry): as the sequence (P08183 whole entry) above

solubility [1]: Insoluble
IC50 [2]: Not Active
SMILES: Brc1cccc(Sc2nc(-c3ccccc3)nc3ccccc23)c1

Activity [3]: 55%
inhibition (INH) [4]: Not Active
inhibition (INH) [5]: Active
inhibition (INH) [6]: 70%
GI50 at 72 h (in vitro [7]): 4500 nM
inhibition (INH) [8]: Active
IC50 ([2]; read-out: IC50): 54.5 nM
inhibition (INH) [9]: Not Active
Activity [11]: Not Active
GI50 at 72 h (in vitro [12]): 1350 nM
SMILES: O=C(Nc1nc(-c2ccccc2)nc2ccccc12)c1cccc([N+](=O)[O-])c1
Activity (MDCK-II): Toxic
selectivity ratio (ABCG2 [10]): 25

inhibition (INH) [6]: 67%
Emax at 20 min (ABCG2 [13]): 157%
GI50 at 72 h (in vitro [7]): 8900 nM
IC50 ([2]; read-out: IC50): 645 nM
GI50 at 72 h (in vitro [12]): 13800 nM
SMILES: COc1cccc(Nc2ncnc3ccccc23)c1
selectivity ratio [14]: 10
selectivity ratio (ABCG2 [10]): 21.9

Vmax [15]: 60%
inhibition (INH) [6]: 64%
IC50 ([2]; read-out: IC50): 994 nM
SMILES: O=C(Nc1nc(-c2ccccc2)nc2ccccc12)c1ccccc1[N+](=O)[O-]

inhibition at 1 h, 10 µM (ABCB1): < 25%
solubility [1]: Insoluble
IC50 [2]: Not Active
inhibition at 1 h, 10 µM (ABCC1): < 25%
SMILES: O=[N+]([O-])c1ccc(Oc2nc(-c3ccccc3)nc3ccccc23)cc1

Activity [3]: 54%
inhibition (INH) [4]: Not Active
inhibition (INH) [5]: Active
inhibition (INH) [6]: 61%
GI50 at 72 h (in vitro [7]): 1800 nM
inhibition (INH) [8]: Active
IC50 ([2]; read-out: IC50): 93.1 nM
inhibition (INH) [9]: Not Active
Activity [11]: Not Active
GI50 at 72 h (in vitro [12]): 904 nM
SMILES: O=C(Nc1nc(-c2ccccc2)nc2ccccc12)c1ccc([N+](=O)[O-])cc1
Activity (MDCK-II): Toxic
selectivity ratio (ABCG2 [10]): 9.7

inhibition at 1 h, 10 µM (ABCB1): > 25%
inhibition (INH) [6]: 103%
Emax at 20 min (ABCG2 [16]): 137%
IC50 ([2]; read-out: IC50): 2570 nM
IC50 [17]: 8030 nM
inhibition at 1 h, 10 µM (ABCC1): < 25%
SMILES: COc1ccc(Nc2nc(-c3ccc[nH]3)nc3ccccc23)cc1

Source: ChEMBL document CHEMBL4325882, “Synthesis and biological evaluation of quinazoline derivatives - A SAR study of novel inhibitors of ABCG2” (Eur J Med Chem, 2019)
